Experimental data: ChEMBL document CHEMBL3045003, “Divalent and oxabridged neonicotinoids constructed by dialdehydes and nitromethylene analogues of imidacloprid: design, synthesis, crystal structure, and insecticidal activities” (2010)

Columns and labels:
Type in all cases: functional
Aphis craccivora [1] = test: Insecticidal activity against apterous adult stage of Aphis craccivora (cowpea aphid) in horsebean leaves assessed as mortality at 500 mg/l at 25 +/-1 degC treated for 5 secs measured after 24 hr by leaf-dip method
Outline: (§1)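 Leaf-dip assay: horsebean leaves carrying 40-60 apterous adults were dipped in diluted compound, excess liquid was blotted off with filter paper, and they were held at 25 ± 1 °C, 50% RH. Controls were water containing Triton X-100. Mortality was scored 24 h after treatment, with three repetitions per treatment. Data were adjusted and subjected to probit analysis.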

Mythimna separata [2] = test: Insecticidal activity against second instar larval stage of Mythimna separata (Oriental armyworm) in compound pretreated corn leaves assessed as mortality at 500 mg/l at 25 +/-1 degC after 48 hr
Aphis craccivora [3] = test: Insecticidal activity against apterous adult stage of Aphis craccivora (cowpea aphid) in horsebean leaves assessed as mortality at 25 +/-1 degC treated for 5 secs measured after 24 hr by leaf-dip method; outline: as §1
Mythimna separata [4] = test: Insecticidal activity against second instar larval stage of Mythimna separata (Oriental armyworm) in compound pretreated corn leaves assessed as mortality at 25 +/-1degC after 48 hr
Nilaparvata lugens [5] = test: (§2) Insecticidal activity against macropterous adult stage of imidaclopride-resistant Nilaparvata lugens (brown planthopper) assessed as concentration required to induce mortality per pest at 25 +/-1 degC applied topically to the prothorax notum of insect prior to rearing on rice seedlings measured after 48 hr by microtopical application technique
Outline: (§3)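 Microtopical application on unmated macropterous adult females aged 2-3 days. Compounds were serially diluted in acetone, and a 0.08 μL droplet was applied to the prothorax notum under CO2 anesthesia. About 30 insects were used per concentration, with three repeats; controls received acetone. Insects were then reared on soilless seedlings at 25 ± 1 °C, 16/8 h light/dark. LC50 (ng/pest) was obtained from probit regression lines.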

Nilaparvata lugens [6] = test: Toxicity ratio of imidacloprid LC50 to compound LC50 for macropterous adult stage of imidaclopride-sensitive Nilaparvata lugens (brown planthopper) after 48 hr by microtopical application technique
Outline: (§4)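 Toxic ratio is imidacloprid's baseline-toxicity LC50 divided by the compound's LC50. LC50 values come from topical application of acetone solutions (0.08 μL droplet, prothorax notum, CO2 anesthesia) to unmated macropterous females aged 2-3 days, about 30 per concentration, three repeats. Insects were reared on seedlings at 25 ± 1 °C, and values were derived by probit analysis.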

Nilaparvata lugens [7] = test: as §2, with “imidaclopride-sensitive” for “imidaclopride-resistant”; outline: as §3
Nilaparvata lugens [8] = test: Toxicity ratio of imidacloprid LC50 to compound LC50 for macropterous adult stage of imidaclopride-resistant Nilaparvata lugens (brown planthopper) after 48 hr by microtopical application technique; outline: as §4

O=[N+]([O-])/C=C1/NCCN1Cc1ccc(Cl)nc1
mortality at 500 µg/mL (Aphis craccivora [1]): 100%
mortality at 500 µg/mL (Mythimna separata [2]): 100%
LC50 (Aphis craccivora [3]): 5.12 µM
LC50 (Mythimna separata [4]): 70.9 µM

O=[N+]([O-])C1=C2N(Cc3ccccc3)CCN2[C@@H]2CC[C@H]1O2
mortality at 500 µg/mL (Aphis craccivora [1]): 13.6%
mortality at 500 µg/mL (Mythimna separata [2]): 0%

O=[N+]([O-])C1=C2N(Cc3ccc(Cl)cc3)CCN2[C@@H]2CC[C@H]1O2
mortality at 500 µg/mL (Aphis craccivora [1]): 95.7%
mortality at 500 µg/mL (Mythimna separata [2]): 0%

O=[N+]([O-])/C(=C1/NCCN1Cc1ccc(Cl)nc1)C(O)/C=C(\C1=NCCN1Cc1ccc(Cl)nc1)[N+](=O)[O-] (configuration not stated)
mortality at 500 µg/mL (Aphis craccivora [1]): 78.1%
mortality at 500 µg/mL (Mythimna separata [2]): 100%
LC50 (Mythimna separata [4]): 195 µM

COC(/C=C(\C1=NCCN1Cc1ccc(Cl)nc1)[N+](=O)[O-])/C(=C1\NCCN1Cc1ccc(Cl)nc1)[N+](=O)[O-] (configuration not stated)
mortality at 500 µg/mL (Aphis craccivora [1]): 97.7%
mortality at 500 µg/mL (Mythimna separata [2]): 100%

O=[N+]([O-])/C(=C/C/C=C(\C1=NCCN1Cc1ccc(Cl)nc1)[N+](=O)[O-])C1=NCCN1Cc1ccc(Cl)nc1
mortality at 500 µg/mL (Aphis craccivora [1]): 100%
mortality at 500 µg/mL (Mythimna separata [2]): 100%
LC50 (Aphis craccivora [3]): 9.51 µM
LC50 (Mythimna separata [4]): 28 µM

O=[N+]([O-])C1=C2N(Cc3ccc(Cl)nc3)CCN2[C@@H]2CC[C@H]1O2
LC50 (Nilaparvata lugens [5]): 0.4925 ng
RatioLC50 (Nilaparvata lugens [6]): 1.77
LC50 (Nilaparvata lugens [7]): 0.0742 ng
mortality at 500 µg/mL (Aphis craccivora [1]): 100%
mortality at 500 µg/mL (Mythimna separata [2]): 100%
LC50 (Aphis craccivora [3]): 4.71 µM
RatioLC50 (Nilaparvata lugens [8]): 40.4
LC50 (Mythimna separata [4]): 38.7 µM

O=[N+]([O-])C1=C2N(Cc3cnc(Cl)s3)CCN2[C@@H]2CC[C@H]1O2
mortality at 500 µg/mL (Aphis craccivora [1]): 100%
mortality at 500 µg/mL (Mythimna separata [2]): 100%
LC50 (Aphis craccivora [3]): 8.83 µM
LC50 (Mythimna separata [4]): 49.6 µM

O=[N+]([O-])/N=C1\NCCN1Cc1ccc(Cl)nc1 [IMIDACLOPRID]
LC50 (Nilaparvata lugens [5]): 22.1614 ng
RatioLC50 (Nilaparvata lugens [6]): 1
LC50 (Nilaparvata lugens [7]): 0.1316 ng
mortality at 500 µg/mL (Aphis craccivora [1]): 100%
mortality at 500 µg/mL (Mythimna separata [2]): 100%
LC50 (Aphis craccivora [3]): 35 µM
RatioLC50 (Nilaparvata lugens [8]): 1
LC50 (Mythimna separata [4]): 125 µM
